Values after ≈ are worked out from the molar mass of the structure shown. Active and inactive are the calls of the source. No cut-off for these calls is given here.
What was measured:
[1] = molecular target: T1, DNA topoisomerase 4 (Staphylococcus epidermidis) (UniProt Q5HPI6+Q5HPI5); assay: Inhibition of decatenation activity of DNA topoisomerase 4 in hospital methicillin-resistant Staphylococcus epidermidis 76/04 using kDNA as substrate at 1 to 4 ug/ml after 1 hr using ethidium bromide staining by agarose gel electrophoresis; assay type: protein assay
[2] = tested on: Staphylococcus epidermidis; assay: Inhibition of biofilm formation in Staphylococcus epidermidis […]/[…] after 24 hrs using MTT staining by spectrophotometer analysis; assay type: functional, organism-based; settings: 16/04, 24 h
[3] = molecular target: T2, Topoisomerase IV (Staphylococcus aureus) (UniProt P0C1U9+P0C1S7); assay: Inhibition of decatenation activity of DNA topoisomerase 4 in Staphylococcus aureus ATCC 6538 using kDNA as substrate at 1 to 4 ug/ml […] using ethidium bromide staining by agarose gel electrophoresis; assay type: protein-complex assay
[4] = tested on: Staphylococcus epidermidis; assay: Inhibition of biofilm formation in Staphylococcus epidermidis 31/04 at 4 ug/ml after 24 hrs using MTT staining by spectrophotometer analysis; assay type: functional; settings: 31/04, 24 h
Summary of the method: (§1)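 Methicillin-resistant hospital isolates or ATCC strains of S. epidermidis were grown overnight in tryptone soy broth with 0.5% glucose. Inoculum of 10^7 CFU/mL was mixed 1:1 with compound in TSB-glucose and incubated 24 h at 37 °C. Non-adherent cells were washed off with PBS, and wells were stained with MTT (0.5% in PBS) for 2 h at 37 °C. Stain was solubilized in DMSO/glycine buffer and read at A554. Inhibition is relative to drug-free control; quadruplicates.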

[5] = molecular target: T2, Topoisomerase IV (Staphylococcus aureus); assay: Inhibition of decatenation activity of DNA topoisomerase 4 in hospital methicillin-resistant Staphylococcus aureus 54/05 using kDNA as substrate at 32 ug/ml after 1 hr using ethidium bromide staining by agarose gel electrophoresis; assay type: protein-complex assay
[6] = molecular target: T1, DNA topoisomerase 4 (Staphylococcus epidermidis); assay: Inhibition of decatenation activity of DNA topoisomerase 4 in hospital methicillin-resistant Staphylococcus epidermidis 31/04 using kDNA as substrate at 32 ug/ml after 1 hr using ethidium bromide staining by agarose gel electrophoresis; assay type: protein assay
[7] = molecular target: T2, Topoisomerase IV (Staphylococcus aureus); assay: Inhibition of decatenation activity of DNA topoisomerase 4 in hospital methicillin-resistant Staphylococcus aureus 79/05 using kDNA as substrate at 1 to 4 ug/ml after 1 hr using ethidium bromide staining by agarose gel electrophoresis; assay type: protein-complex assay
[8] = molecular target: T2, Topoisomerase IV (Staphylococcus aureus); assay: Inhibition of decatenation activity of DNA topoisomerase 4 in hospital methicillin-resistant Staphylococcus aureus 81/05 using kDNA as substrate at 32 ug/ml after 1 hr using ethidium bromide staining by agarose gel electrophoresis; assay type: protein-complex assay
Summary of the method: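 Enzyme was S. aureus topoisomerase IV from a commercial decatenation kit, with kinetoplast DNA as substrate (1 U per 200 ng kDNA) in the supplied buffer. Compound was present at 1, 4 or 32 µg/ml, 30 min at 37 °C. Reactions were stopped with STEB and extracted with chloroform/isoamyl alcohol, then run on 1% agarose in TAE for 1 h at 120 V and stained with ethidium bromide. No-enzyme and DMSO controls were included.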

[9] = molecular target: T1, DNA topoisomerase 4 (Staphylococcus epidermidis); settings: 16/04, at 1 to 4 µg/mL
[10] = tested on: Staphylococcus epidermidis; assay: Inhibition of biofilm formation in Staphylococcus epidermidis 23/04 at 4 ug/ml after 24 hrs using MTT staining by spectrophotometer analysis; assay type: functional; settings: 23/04, 24 h
[11] = molecular target: T1, DNA topoisomerase 4 (Staphylococcus epidermidis); settings: 16/04, at 32 µg/mL
[12] = molecular target: T2, Topoisomerase IV (Staphylococcus aureus); assay: Inhibition of decatenation activity of DNA topoisomerase 4 in hospital methicillin-resistant Staphylococcus aureus 79/05 using kDNA as substrate at 32 ug/ml after 1 hr using ethidium bromide staining by agarose gel electrophoresis; assay type: protein-complex assay
[13] = molecular target: T1, DNA topoisomerase 4 (Staphylococcus epidermidis); assay: Inhibition of decatenation activity of DNA topoisomerase 4 in hospital methicillin-resistant Staphylococcus epidermidis 76/04 using kDNA as substrate at 32 ug/ml after 1 hr using ethidium bromide staining by agarose gel electrophoresis; assay type: protein assay
[14] = tested on: Staphylococcus epidermidis; assay: Inhibition of biofilm formation in Staphylococcus epidermidis […]/[…] at 4 ug/ml after 24 hrs using MTT staining by spectrophotometer analysis; assay type: functional; settings: 16/04, 24 h
[15] = molecular target: T2, Topoisomerase IV (Staphylococcus aureus); assay: Inhibition of decatenation activity of DNA topoisomerase 4 in hospital methicillin-resistant Staphylococcus aureus 54/05 using kDNA as substrate at 1 to 4 ug/ml after 1 hr using ethidium bromide staining by agarose gel electrophoresis; assay type: protein-complex assay
[16] = molecular target: T2, Topoisomerase IV (Staphylococcus aureus); assay: Inhibition of decatenation activity of DNA topoisomerase 4 in Staphylococcus aureus NCTC 4163 using kDNA as substrate at 1 to 4 ug/ml […] using ethidium bromide staining by agarose gel electrophoresis; assay type: protein-complex assay
[17] = molecular target: T1, DNA topoisomerase 4 (Staphylococcus epidermidis); assay: Inhibition of decatenation activity of DNA topoisomerase 4 in hospital methicillin-resistant Staphylococcus epidermidis 63/04 using kDNA as substrate at 32 ug/ml after 1 hr using ethidium bromide staining by agarose gel electrophoresis; assay type: protein assay
[18] = tested on: Staphylococcus epidermidis; assay: Inhibition of biofilm formation in Staphylococcus epidermidis ATCC 35984 at 4 ug/ml after 24 hrs using MTT staining by spectrophotometer analysis; assay type: functional; settings: ATCC 35984, 24 h; summary of the method: as §1
[19] = tested on: Staphylococcus epidermidis; assay: Inhibition of biofilm formation in Staphylococcus epidermidis ATCC 35984 after 24 hrs using MTT staining by spectrophotometer analysis; assay type: functional, organism-based; settings: ATCC 35984, 24 h
Summary of the method: (§2)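 Biofilm was grown for 24 h at 37 °C in TSB with 0.5% glucose from 10^7 CFU/mL inoculum, mixed 1:1 with compound. Final concentrations were 0.125–4 or 0.25–8 µg/ml. Wells were PBS-washed and MTT-stained for 2 h at 37 °C, solubilized in DMSO/glycine buffer and read at 554 nm. IC50 (50% inhibition of biofilm formation) was taken from the dose-response curve; quadruplicates.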

[20] = molecular target: T2, Topoisomerase IV (Staphylococcus aureus); assay: Inhibition of decatenation activity of DNA topoisomerase 4 in hospital methicillin-resistant Staphylococcus aureus 80/05 using kDNA as substrate at 1 to 4 ug/ml after 1 hr using ethidium bromide staining by agarose gel electrophoresis; assay type: protein-complex assay
[21] = molecular target: T2, Topoisomerase IV (Staphylococcus aureus); assay: Inhibition of decatenation activity of DNA topoisomerase 4 in Staphylococcus aureus ATCC 29213 using kDNA as substrate at 1 to 4 ug/ml […] using ethidium bromide staining by agarose gel electrophoresis; assay type: protein-complex assay
[22] = molecular target: T1, DNA topoisomerase 4 (Staphylococcus epidermidis); assay: Inhibition of decatenation activity of DNA topoisomerase 4 in Staphylococcus epidermidis ATCC 12228 using kDNA as substrate at 1 to 4 ug/ml after 1 hr using ethidium bromide staining by agarose gel electrophoresis; assay type: protein assay
[23] = tested on: Staphylococcus epidermidis; assay: Inhibition of biofilm formation in Staphylococcus epidermidis 62/04 after 24 hrs using MTT staining by spectrophotometer analysis; assay type: functional, organism-based; settings: 62/04, 24 h; summary of the method: as §2
[24] = molecular target: T2, Topoisomerase IV (Staphylococcus aureus); assay: Inhibition of decatenation activity of DNA topoisomerase 4 in hospital methicillin-resistant Staphylococcus aureus 522/11 using kDNA as substrate at 1 to 4 ug/ml after 1 hr using ethidium bromide staining by agarose gel electrophoresis; assay type: protein-complex assay
[25] = molecular target: T2, Topoisomerase IV (Staphylococcus aureus); assay: Inhibition of decatenation activity of DNA topoisomerase 4 in hospital methicillin-resistant Staphylococcus aureus 53/05 using kDNA as substrate at 1 to 4 ug/ml after 1 hr using ethidium bromide staining by agarose gel electrophoresis; assay type: protein-complex assay
[26] = tested on: Staphylococcus epidermidis; assay: Inhibition of biofilm formation in Staphylococcus epidermidis 62/04 at 4 ug/ml after 24 hrs using MTT staining by spectrophotometer analysis; assay type: functional; settings: 62/04, 24 h; summary of the method: as §1

T1 sequence (Q5HPI5 whole entry, looked up): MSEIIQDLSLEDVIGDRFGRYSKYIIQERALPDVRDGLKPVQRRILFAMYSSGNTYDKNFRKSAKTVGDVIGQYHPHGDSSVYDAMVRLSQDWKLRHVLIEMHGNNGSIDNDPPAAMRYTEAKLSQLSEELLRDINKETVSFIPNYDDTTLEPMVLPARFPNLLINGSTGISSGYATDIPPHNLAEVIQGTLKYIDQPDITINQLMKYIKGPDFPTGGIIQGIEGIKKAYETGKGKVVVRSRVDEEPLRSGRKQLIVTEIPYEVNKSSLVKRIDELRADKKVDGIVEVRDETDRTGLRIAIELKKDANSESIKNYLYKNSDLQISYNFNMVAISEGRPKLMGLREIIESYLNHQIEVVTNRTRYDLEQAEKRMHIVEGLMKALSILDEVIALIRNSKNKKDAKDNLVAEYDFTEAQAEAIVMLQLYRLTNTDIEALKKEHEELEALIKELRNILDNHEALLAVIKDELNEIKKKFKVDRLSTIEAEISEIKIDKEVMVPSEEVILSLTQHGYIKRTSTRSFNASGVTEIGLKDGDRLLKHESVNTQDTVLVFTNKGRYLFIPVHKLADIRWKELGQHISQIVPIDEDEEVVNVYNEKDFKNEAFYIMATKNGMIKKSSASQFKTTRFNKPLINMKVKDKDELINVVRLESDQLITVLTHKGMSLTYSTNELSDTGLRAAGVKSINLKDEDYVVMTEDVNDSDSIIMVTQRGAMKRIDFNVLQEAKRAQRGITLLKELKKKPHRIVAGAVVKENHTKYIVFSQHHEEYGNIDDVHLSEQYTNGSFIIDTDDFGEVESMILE
T1 sequence (Q5HPI6 whole entry, looked up): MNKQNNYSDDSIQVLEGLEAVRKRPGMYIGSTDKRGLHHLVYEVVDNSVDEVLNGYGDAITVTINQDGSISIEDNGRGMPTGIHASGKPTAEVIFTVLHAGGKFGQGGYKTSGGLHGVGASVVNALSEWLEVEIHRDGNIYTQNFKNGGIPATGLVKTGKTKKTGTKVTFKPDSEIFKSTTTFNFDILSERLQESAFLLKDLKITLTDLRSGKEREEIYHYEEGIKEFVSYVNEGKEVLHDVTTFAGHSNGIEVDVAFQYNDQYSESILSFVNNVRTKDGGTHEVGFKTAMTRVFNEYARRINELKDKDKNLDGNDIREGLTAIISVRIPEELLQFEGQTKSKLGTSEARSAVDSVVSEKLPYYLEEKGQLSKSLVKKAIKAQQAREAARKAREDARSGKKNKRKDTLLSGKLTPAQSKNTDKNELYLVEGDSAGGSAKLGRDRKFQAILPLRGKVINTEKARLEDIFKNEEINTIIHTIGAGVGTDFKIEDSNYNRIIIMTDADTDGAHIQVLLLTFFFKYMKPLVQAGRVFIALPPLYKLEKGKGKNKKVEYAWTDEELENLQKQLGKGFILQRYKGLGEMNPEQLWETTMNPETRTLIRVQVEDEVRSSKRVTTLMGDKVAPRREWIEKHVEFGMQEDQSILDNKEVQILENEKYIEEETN

| SMILES | inhibition [1] | IC50 [2] [µg/mL] | inhibition [3] | inhibition at 4 µg/mL [4] [%] | inhibition [5] | inhibition [6] | inhibition [7] | inhibition [8] | inhibition [9] | inhibition at 4 µg/mL [10] [%] | inhibition [11] | inhibition [12] | inhibition [13] | inhibition at 4 µg/mL [14] [%] | inhibition [15] | inhibition [16] | inhibition [17] | inhibition at 4 µg/mL [18] [%] | IC50 [19] [µg/mL] | inhibition [20] | also measured |
| --- | --- | --- | --- | --- | --- | --- | --- | --- | --- | --- | --- | --- | --- | --- | --- | --- | --- | --- | --- | --- | --- |
| O=C(O)c1cn(C2CC2)c2cc(N3CCNCC3)c(F)cc2c1=O [CIPROFLOXACIN] | Active | 6.81 (≈ 20.6 µM) | Active | 18.7 | Active | Active | Active | Active | Active | 5.71 | Active | Active | Active | 42 | Active | Active | Active | 45.4 | 11.6 (≈ 35 µM) | Active | inhibition [21]: Active; inhibition [22]: Active; IC50 [23]: 4.81 µg/mL (≈ 14.5 µM); inhibition [24]: Active; inhibition [25]: Active; inhibition at 4 µg/mL [26]: 59.9% |
| Fc1ccc(NC(=S)Nc2cccc(C(F)(F)F)c2)cc1Cl | Active | 1.35 (≈ 3.87 µM) | Active | 77.1 | Active | Active | Active | Active | Active | 77.9 | Active | Active | Active | 72 | Active | Active | Active | 84 | 1.37 (≈ 3.93 µM) | Active | inhibition [21]: Active; inhibition [22]: Active; IC50 [23]: 0.97 µg/mL (≈ 2.78 µM); inhibition [24]: Active; inhibition [25]: Active; inhibition at 4 µg/mL [26]: 89.7% |
| FC(F)(F)c1cccc(NC(=S)Nc2cccc(Br)c2)c1 | Active | 3.91 (≈ 10.4 µM) | Active | 70.1 | Active | Active | Active | Active | Active | 71.6 | Active | Active | Active | 61.7 | Active | Active | Active | 46.8 | 3.84 (≈ 10.2 µM) | Active | inhibition [21]: Active; inhibition [22]: Active; IC50 [23]: 1.98 µg/mL (≈ 5.28 µM); inhibition [24]: Active; inhibition [25]: Active; inhibition at 4 µg/mL [26]: 84.8% |

Source: ChEMBL document CHEMBL3616436, “Synthesis, cytotoxicity and antimicrobial activity of thiourea derivatives incorporating 3-(trifluoromethyl)phenyl moiety” (Eur J Med Chem, 2015)
